Assay results: ChEMBL document CHEMBL1155063 (Bioorg Med Chem, 2008)

How the values were obtained:
[1] = test system: EKVX; test: Cytotoxicity against human EKVX cells at 10 uM after 48 hrs by MTT assay; type: functional
Summary of the method: (§1)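 Single-dose screen on the NCI 60-cell-line panel, run to the Developmental Therapeutics Program protocol (one-dose mean graph). Each value is the growth percentage of treated cells against untreated control cells.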

[2] = test system: Malme-3M; test: Cytotoxicity against human MALME3M cells at 10 uM after 48 hrs by MTT assay; type: functional; details: values are per cent of control; summary of the method: as §1
[3] = target: T1, Telomerase reverse transcriptase (Homo sapiens, UniProt O14746); test: Effect on human TERT expressed in BJ1 cells at 1 uM after 24 hrs by SEAP assay realtive to control; details: BJ
T1 sequence (O14746 whole entry): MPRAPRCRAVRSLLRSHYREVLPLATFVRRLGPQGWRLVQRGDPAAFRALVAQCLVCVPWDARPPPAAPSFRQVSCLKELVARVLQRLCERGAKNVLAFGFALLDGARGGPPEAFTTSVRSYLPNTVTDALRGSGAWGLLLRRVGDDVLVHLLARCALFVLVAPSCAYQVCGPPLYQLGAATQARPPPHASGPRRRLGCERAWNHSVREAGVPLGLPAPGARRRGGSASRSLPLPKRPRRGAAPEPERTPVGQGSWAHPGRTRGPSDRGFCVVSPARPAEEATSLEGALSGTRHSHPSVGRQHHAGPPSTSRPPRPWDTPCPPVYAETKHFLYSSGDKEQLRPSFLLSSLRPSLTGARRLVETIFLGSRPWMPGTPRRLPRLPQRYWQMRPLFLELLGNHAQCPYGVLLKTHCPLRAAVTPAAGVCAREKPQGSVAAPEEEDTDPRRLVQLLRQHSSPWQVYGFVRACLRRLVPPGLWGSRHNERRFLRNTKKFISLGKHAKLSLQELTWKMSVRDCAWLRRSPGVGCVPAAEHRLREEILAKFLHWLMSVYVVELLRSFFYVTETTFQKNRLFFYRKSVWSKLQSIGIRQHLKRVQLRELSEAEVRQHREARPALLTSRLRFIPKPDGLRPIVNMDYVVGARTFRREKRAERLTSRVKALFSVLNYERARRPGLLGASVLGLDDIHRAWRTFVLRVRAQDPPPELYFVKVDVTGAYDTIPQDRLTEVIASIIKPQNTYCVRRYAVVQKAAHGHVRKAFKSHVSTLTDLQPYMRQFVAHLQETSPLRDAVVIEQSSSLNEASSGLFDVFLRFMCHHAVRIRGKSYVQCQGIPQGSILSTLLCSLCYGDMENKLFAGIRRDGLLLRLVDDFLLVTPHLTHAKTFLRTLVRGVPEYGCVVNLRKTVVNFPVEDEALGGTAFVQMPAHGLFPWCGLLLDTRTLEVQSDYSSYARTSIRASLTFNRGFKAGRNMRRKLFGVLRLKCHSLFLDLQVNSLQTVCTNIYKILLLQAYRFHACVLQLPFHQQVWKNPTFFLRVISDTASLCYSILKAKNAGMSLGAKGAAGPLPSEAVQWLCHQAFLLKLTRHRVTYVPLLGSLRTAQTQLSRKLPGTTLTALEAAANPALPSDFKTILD

[4] = test system: RPMI-8226; test: Cytotoxicity against human RPMI-8226 cells at 10 uM after 48 hrs by MTT assay; type: functional; details: RPMI-8226, 48 h; summary of the method: as §1
[5] = test system: SR; test: Cytotoxicity against human SR cells at 10 uM after 48 hrs by MTT assay; type: functional
Summary of the method: (§2)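 Single-dose screen in the NCI 60-cell-line panel, run according to the Developmental Therapeutics Program protocol (one-dose mean graph). The result is the growth percentage of treated cells relative to untreated control cells.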

[6] = test system: LOX IMVI; test: Cytotoxicity against human LOXIMVI cells at 10 uM after 48 hrs by MTT assay; type: functional; details: values are per cent of control; summary of the method: as §1
[7] = test system: SK-OV-3; test: Cytotoxicity against human SKOV3 cells at 10 uM after 48 hrs by MTT assay; type: functional; details: SK-OV-3, 48 h; summary of the method: as §1
[8] = test system: NCI/ADR-RES; test: Cytotoxicity against human NCI/ADR-RES cells at 10 uM after 48 hrs by MTT assay; type: functional; summary of the method: as §1
[9] = test system: SK-MEL-2; test: Cytotoxicity against human SK-MEL-2 cells at 10 uM after 48 hrs by MTT assay; type: functional; details: SK-MEL-2, 48 h, values are per cent of control; summary of the method: as §1
[10] = test system: UO-31; test: Cytotoxicity against human UO31 cells at 10 uM after 48 hrs by MTT assay; type: functional; details: UO-31, 48 h, values are per cent of control; summary of the method: as §2
[11] = target: T1, Telomerase reverse transcriptase; test: Effect on human TERT expressed in H1299 cells at 10 uM after 24 hrs by SEAP assay relative to control
[12] = test system: NCI-H23; test: Cytotoxicity against human NCI-H23 cells at 10 uM after 48 hrs by MTT assay; type: functional; details: NCI-H23, 48 h; summary of the method: as §1
[13] = test system: SF-295; test: Cytotoxicity against human SF295 cells at 10 uM after 48 hrs by MTT assay; type: functional; details: SF-295, 48 h, values are per cent of control; summary of the method: as §1
[14] = test system: HL-60; test: Cytotoxicity against human HL60 cells at 10 uM after 48 hrs by MTT assay; type: functional; details: HL-60, 48 h; summary of the method: as §1
[15] = test system: MDA-MB-231; test: Cytotoxicity against human MDA-MB-231/ATCC cells at 10 uM after 48 hrs by MTT assay; type: functional; details: MDA-MB-231, 48 h; summary of the method: as §1
[16] = test system: SNB-75; test: Cytotoxicity against human SNB75 cells at 10 uM after 48 hrs by MTT assay; type: functional; details: SNB-75, 48 h, values are per cent of control; summary of the method: as §2
[17] = test system: HCC 2998; test: Growth percent of human HCC2998 cells at 10 uM after 48 hrs by MTT assay; details: HCC 2998, 48 h
[18] = test system: OVCAR-8; test: Cytotoxicity against human OVCAR8 cells at 10 uM after 48 hrs by MTT assay; type: functional; details: OVCAR-8, 48 h; summary of the method: as §1
[19] = test system: HOP-92; test: Cytotoxicity against human HOP92 cells at 10 uM after 48 hrs by MTT assay; type: functional; details: HOP-92, 48 h; summary of the method: as §1
[20] = test system: ACHN; test: Cytotoxicity against human ACHN cells at 10 uM after 48 hrs by MTT assay; type: functional; summary of the method: as §1
[21] = test system: T47D; test: Cytotoxicity against human T47D cells at 10 uM after 48 hrs by MTT assay; type: functional; summary of the method: as §2
[22] = test system: HCT-29; test: Growth percent of human HCT29 cells at 10 uM after 48 hrs by MTT assay; details: HCT-29, 48 h
[23] = test system: SF-268; test: Cytotoxicity against human SF268 cells at 10 uM after 48 hrs by MTT assay; type: functional; details: SF-268, 48 h, values are per cent of control; summary of the method: as §1
[24] = Cell viability of human H1299 cells at 1 uM after 48 hrs by MTT assay relative to control; details: NCI-H1299, 48 h
[25] = test system: HCT-116; test: Growth percent of human HCT116 cells at 10 uM after 48 hrs by MTT assay; details: HCT-116, 48 h
[26] = test system: UACC-257; test: Cytotoxicity against human UACC257 cells at 10 uM after 48 hrs by MTT assay; type: functional; details: UACC-257, 48 h, values are per cent of control; summary of the method: as §2
[27] = target: T1, Telomerase reverse transcriptase; test: Effect on human TERT expressed in H1299 cells at 100 uM after 24 hrs by SEAP assay relative to control
[28] = test system: MCF7; test: Cytotoxicity against human MCF7 cells at 10 uM after 48 hrs by MTT assay; type: functional; details: MCF7, 48 h, values are per cent of control; summary of the method: as §1
[29] = target: T1, Telomerase reverse transcriptase; test: Effect on human TERT expressed in BJ1 cells at 100 uM after 24 hrs by SEAP assay relative to control; details: BJ
[30] = test system: COLO 205; test: Cytotoxicity against human COLO205 cells at 10 uM after 48 hrs by MTT assay; type: functional; details: COLO 205, 48 h, values are per cent of control; summary of the method: as §1
[31] = test system: NCI-H322M; test: Cytotoxicity against human NCI-H322M cells at 10 uM after 48 hrs by MTT assay; type: functional; summary of the method: as §1
[32] = Cytotoxicity against human TERT immortalized BJ1 cells at 100 uM after 48 hrs by MTT assay relative to control; type: cell-based, BJ
Summary of the method: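 hTERT-immortalized BJ1 fibroblasts were grown in DMEM with 10% FCS, 1 mM pyruvate and 4 mM […]. Cells (about 2 × 10^3 per well) were seeded and held 24 h at 37 °C. Compounds were freshly dissolved in DMSO, diluted into medium and left on the cells 48 h. MTT was added for 4 h, then SDS/DMF lysis buffer for 16 h. Absorbance was read at 550 nm and expressed relative to untreated cells (100%).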

[33] = test system: PC-3; test: Cytotoxicity against human PC3 cells at 10 uM after 48 hrs by MTT assay; type: functional; details: PC-3, 48 h, values are per cent of control; summary of the method: as §1
[34] = test system: MDA-MB-435; test: Cytotoxicity against human MDA-MB-435 cells at 10 uM after 48 hrs by MTT assay; type: functional; details: MDA-MB-435, 48 h; summary of the method: as §1

Row | residual activity [11] [%] | Structure (SMILES) | growth percent at 10 µM [1] [%] | growth, % of control at 10 µM [2] [%] | growth percent at 10 µM [4] [%] | growth percent at 10 µM [5] [%] | growth, % of control at 10 µM [6] [%] | growth percent at 10 µM [7] [%] | growth percent at 10 µM [8] [%] | growth, % of control at 10 µM [9] [%] | growth, % of control at 10 µM [10] [%] | growth percent at 10 µM [12] [%] | growth, % of control at 10 µM [13] [%] | growth percent at 10 µM [14] [%] | growth percent at 10 µM [15] [%] | growth, % of control at 10 µM [16] [%] | growth percent at 10 µM [18] [%] | growth percent at 10 µM [19] [%] | growth percent at 10 µM [20] [%] | growth percent at 10 µM [21] [%] | growth percent at 10 µM [22] [%] | also measured
1 | 87 | CC(=O)Nc1ccc2c(c1)C(=O)c1cc(NC(C)=O)ccc1C2=O | 95.3 | 111 | 121 | 3.61 | 99 | 101 | 114 | 30.1 | 96.4 | 94.2 | 103 | 38.7 | 104 | 107 | 99.8 | 101 | 96.9 | 96.2 | 107 | residual activity [3]: 123%; growth percent at 10 µM [17]: 105%; growth, % of control at 10 µM [23]: 114%; cell viability at 1 µM [24]: 117%; growth percent at 10 µM [25]: 102%; growth, % of control at 10 µM [26]: 27%; residual activity [27]: 74%; growth, % of control at 10 µM [28]: 96.9%; residual activity [29]: 117%; growth, % of control at 10 µM [30]: 120%; growth percent at 10 µM [31]: 97.5%; viability at 48 h, 100 µM [32]: 91%; growth, % of control at 10 µM [33]: 103%; growth percent at 10 µM [34]: 109%
2 | 40 | CN(C)CC(=O)Nc1ccc2c(c1)C(=O)c1cc(NC(=O)CN(C)C)ccc1C2=O | 102 | 96.2 | 35 | -46.5 | -52.3 | 70.3 | 47.8 | -30.4 | -82.5 | 51.8 | -83.5 | -65 | 4.49 | 76.1 | 32.3 | 56.1 | 66.4 | 24.6 | 11.7 | residual activity [3]: 96%; growth percent at 10 µM [17]: -74%; growth, % of control at 10 µM [23]: 64.9%; cell viability at 1 µM [24]: 92%; growth percent at 10 µM [25]: 19.1%; growth, % of control at 10 µM [26]: -1.84%; residual activity [27]: 21%; growth, % of control at 10 µM [28]: 7.92%; residual activity [29]: 3%; growth, % of control at 10 µM [30]: -73.6%; growth percent at 10 µM [31]: 32.4%; viability at 48 h, 100 µM [32]: 39%; growth, % of control at 10 µM [33]: 59%; growth percent at 10 µM [34]: 68.4%
3 | 35 | CCN(CC)CCC(=O)Nc1ccc2c(c1)C(=O)c1cc(NC(=O)CCN(CC)CC)ccc1C2=O | 60 | 62.4 | -29 | -0.39 | 3.39 | 44 | 59.5 | -60.4 | -31.5 | 30.3 | -19.9 | 14 | 31.3 | 46.6 | 4.3 | 9.7 | 11.1 | 68.6 | 3.3 | residual activity [3]: 84%; growth, % of control at 10 µM [23]: 35.2%; cell viability at 1 µM [24]: 106%; growth percent at 10 µM [25]: -32.5%; growth, % of control at 10 µM [26]: -14.5%; residual activity [27]: 26%; growth, % of control at 10 µM [28]: 9.34%; residual activity [29]: 37%; growth, % of control at 10 µM [30]: -49.7%; growth percent at 10 µM [31]: 44.8%; viability at 48 h, 100 µM [32]: 36%; growth, % of control at 10 µM [33]: 13.6%; growth percent at 10 µM [34]: 71.1%
4 | 81 | O=C1c2ccc(NC(=O)C3CC3)cc2C(=O)c2cc(NC(=O)C3CC3)ccc21 | 94.3 | 91.8 | 88.4 | 1.69 | 90.3 | 93.2 | 90.8 | 16.9 | 95.5 | 95.8 | 86.6 | 62.5 | 97 | 89.2 | 94.3 | 86.2 | 86.7 | 79.8 | 106 | growth percent at 10 µM [17]: 132%; growth, % of control at 10 µM [23]: 95.1%; cell viability at 1 µM [24]: 46%; growth percent at 10 µM [25]: 87.1%; growth, % of control at 10 µM [26]: 108%; residual activity [27]: 81%; growth, % of control at 10 µM [28]: 77.4%; growth, % of control at 10 µM [30]: 91.9%; growth percent at 10 µM [31]: 106%; viability at 48 h, 100 µM [32]: 47%; growth, % of control at 10 µM [33]: 107%; growth percent at 10 µM [34]: 97.3%
5 | 29 | O=C(CCN1CCCC1)Nc1ccc2c(c1)C(=O)c1cc(NC(=O)CCN3CCCC3)ccc1C2=O | 58.7 | 47 | 47.9 | 19.8 | 30.7 | 27.1 | 80.6 | -45.2 | 5.27 | 31.5 | 48.6 | 85.8 | 30.5 | 77.5 | 19.6 | 7.04 | 29.6 | 59 | 19.5 | growth percent at 10 µM [17]: 20%; growth, % of control at 10 µM [23]: 26.7%; cell viability at 1 µM [24]: 87%; growth percent at 10 µM [25]: 10.5%; growth, % of control at 10 µM [26]: -17.9%; residual activity [27]: 17%; growth, % of control at 10 µM [28]: 13.3%; residual activity [29]: 109%; growth, % of control at 10 µM [30]: -29%; growth percent at 10 µM [31]: 45.8%; viability at 48 h, 100 µM [32]: 39%; growth, % of control at 10 µM [33]: 21.7%; growth percent at 10 µM [34]: 68.8%
